In assay [1] the target is E3 ubiquitin-protein ligase Mdm2 (Homo sapiens, UniProt Q00987). In words: Inhibition of MDM2-p53 interaction (unknown origin) by ELISA. A digest of the protocol:
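MDM2–p53 ELISA protein–protein binding assay; IC50 values were determined in follow-up concentration–response testing.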
On the technique in general: In an ELISA, binding on a coated surface is turned into a signal by an enzyme label.

Assay [2] deals with T1, E3 ubiquitin-protein ligase Mdm2/Cellular tumor antigen p53/Protein Mdm4 (Homo sapiens) (UniProt P04637+Q00987+O15151). In words: Inhibition of MDM2/MDMX-p53 interaction in human SJSA-1 cells expressing amplified MDM2 and wild-type p53 assessed as induction of p21 protein expression at 5 uM after 4 hrs by western blot analysis. It counts as cell-based. The procedure, abridged:
(§1)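 Cell lines with defined MDM2 and p53 status were exposed to increasing compound concentrations for 4 h. p53 pathway activation (p53 and the p53-dependent proteins) was then detected by Western blotting of cell extracts.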

Assay [3] addresses T1, E3 ubiquitin-protein ligase Mdm2/Cellular tumor antigen p53/Protein Mdm4 (Homo sapiens). In words: Inhibition of MDM2/MDMX-p53 interaction in human A2780 cells expressing wild-type p53 assessed as induction of p21 protein expression at 0.2 to 5 uM after 4 hrs by western blot analysis. It counts as cell-based. The procedure, abridged:
as §1
Background: Immunoblotting shows a protein as a band on a membrane.

Assay [4] has the same target. In words: Inhibition of MDM2/MDMX-p53 interaction in human A2780 CP70 cells expressing p53 mutant gene assessed as induction of p21 protein expression at 0.2 to 5 uM after 4 hrs by western blot analysis. It counts as cell-based. The procedure, abridged:
as §1

The target is the same in assay [5]. The experiment in a line: Inhibition of MDM2/MDMX-p53 interaction in human A2780 CP70 cells expressing p53 mutant gene assessed as induction of MDM2 protein expression at 0.2 to 5 uM after 4 hrs by western blot analysis. It counts as cell-based. A digest of the protocol:
as §1

The target is the same in assay [6]. The experiment in a line: Inhibition of MDM2/MDMX-p53 interaction in human SJSA-1 cells expressing amplified MDM2 and wild-type p53 assessed as induction of p53 protein expression at 5 uM after 4 hrs by western blot analysis. It counts as cell-based. The procedure, abridged:
as §1

The target is the same in assay [7]. The experiment in a line: Inhibition of MDM2/MDMX-p53 interaction in human A2780 cells expressing wild-type p53 assessed as induction of MDM2 protein expression at 0.2 to 5 uM after 4 hrs by western blot analysis. It counts as cell-based. A digest of the protocol: as §1
The target is the same in assay [8]. In words: Inhibition of MDM2/MDMX-p53 interaction in human SJSA-1 cells expressing amplified MDM2 and wild-type p53 assessed as induction of MDM2 protein expression at 5 uM after 4 hrs by western blot analysis. The format is cell-based. The procedure, abridged: as §1
Assay [9] has the same target. The experiment in a line: Inhibition of MDM2/MDMX-p53 interaction in human A2780 cells expressing wild-type p53 assessed as induction of p53 protein expression at 0.2 to 5 uM after 4 hrs by western blot analysis. The format is cell-based. A digest of the protocol: as §1
Assay [10] has the same target. In words: Inhibition of MDM2/MDMX-p53 interaction in human A2780 CP70 cells expressing p53 mutant gene assessed as induction of p53 protein expression at 0.2 to 5 uM after 4 hrs by western blot analysis. The format is cell-based. The procedure, abridged:
as §1

Active and inactive are the calls of the source. No cut-off for these calls is given here.

T1 sequence (O15151 whole entry, looked up): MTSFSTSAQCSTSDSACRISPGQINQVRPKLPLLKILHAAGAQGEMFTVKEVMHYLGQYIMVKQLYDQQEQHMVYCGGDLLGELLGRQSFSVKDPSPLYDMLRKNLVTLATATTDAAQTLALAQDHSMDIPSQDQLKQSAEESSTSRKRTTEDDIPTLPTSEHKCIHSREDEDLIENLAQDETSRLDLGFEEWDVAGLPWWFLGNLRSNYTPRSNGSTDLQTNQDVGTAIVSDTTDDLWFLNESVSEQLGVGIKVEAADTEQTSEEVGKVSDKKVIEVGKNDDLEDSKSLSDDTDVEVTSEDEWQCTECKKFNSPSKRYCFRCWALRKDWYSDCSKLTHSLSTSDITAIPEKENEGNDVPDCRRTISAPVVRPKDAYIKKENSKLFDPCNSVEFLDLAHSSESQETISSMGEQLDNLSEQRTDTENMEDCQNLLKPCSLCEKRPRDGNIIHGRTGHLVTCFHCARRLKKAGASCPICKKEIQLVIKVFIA
T1 sequence (P04637 whole entry, looked up): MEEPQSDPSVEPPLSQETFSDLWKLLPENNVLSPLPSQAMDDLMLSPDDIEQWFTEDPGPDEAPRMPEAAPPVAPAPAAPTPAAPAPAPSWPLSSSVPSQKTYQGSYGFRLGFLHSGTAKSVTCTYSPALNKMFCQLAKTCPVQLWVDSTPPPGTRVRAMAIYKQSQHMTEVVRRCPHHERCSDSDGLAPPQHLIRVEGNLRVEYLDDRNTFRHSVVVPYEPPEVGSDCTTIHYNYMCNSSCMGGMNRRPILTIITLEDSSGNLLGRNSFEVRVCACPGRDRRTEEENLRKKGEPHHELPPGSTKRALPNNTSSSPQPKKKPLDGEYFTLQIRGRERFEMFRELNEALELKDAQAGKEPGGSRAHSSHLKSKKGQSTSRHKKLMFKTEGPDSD
T1 sequence (Q00987 whole entry, looked up): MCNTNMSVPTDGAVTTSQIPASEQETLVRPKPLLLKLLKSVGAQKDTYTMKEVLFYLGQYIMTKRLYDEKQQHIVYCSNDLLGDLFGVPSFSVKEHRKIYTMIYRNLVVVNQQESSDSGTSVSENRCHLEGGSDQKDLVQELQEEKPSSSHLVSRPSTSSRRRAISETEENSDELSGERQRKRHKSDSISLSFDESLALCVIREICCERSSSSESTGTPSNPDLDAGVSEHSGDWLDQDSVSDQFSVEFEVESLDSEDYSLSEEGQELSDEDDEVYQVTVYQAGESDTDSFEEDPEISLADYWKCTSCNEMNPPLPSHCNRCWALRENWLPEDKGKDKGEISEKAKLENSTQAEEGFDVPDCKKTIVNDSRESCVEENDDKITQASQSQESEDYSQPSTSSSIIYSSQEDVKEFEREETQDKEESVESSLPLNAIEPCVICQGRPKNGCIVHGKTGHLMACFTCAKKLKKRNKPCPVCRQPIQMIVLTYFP

Take `O=C1NC(=S)NC(=O)C1=Cc1cc(-c2ccccc2)n(-c2ccc(Cl)cc2)c1C1CC1`: the inhibition entry in assay [1] was “Dose-dependent effect”.

Consider `COc1ccc(-n2c(-c3ccccc3)cc(C=C3C(=O)NC(=O)NC3=O)c2-c2ccccc2)cc1`, for which the inhibition result in [1] was “Dose-dependent effect”.

Consider `Cc1ccc(N2C(=O)/C(=C\c3cc(-c4ccccc4)n(-c4ccc(Cl)cc4)c3-c3ccccc3)C(=O)N(c3ccccc3)C2=S)cc1C`, for which, in [1], the inhibition entry was “Dose-dependent effect”.

On to `CNC(=O)C(=Cc1cc(-c2ccccc2)n(-c2ccc(Cl)cc2)c1-c1ccccc1)C(=O)NC`, for which the inhibition entry in assay [1] was “Dose-dependent effect”.

In the case of `Cc1cc(C=C2C(=O)N(c3ccccc3)C(=S)N(c3ccccc3)C2=O)c(C)n1-c1ccc(Br)cc1`, the inhibition entry in assay [1] is “Dose-dependent effect”.

`Cc1cc(C=C2C(=O)NC(=S)NC2=O)c(C)n1-c1sc2c(c1C#N)CCCC2`: the inhibition entry in assay [2], in assay [6] and in [8] was “Active” each time. The inhibition entry in assay [3], in assay [4], in assay [5], in assay [7], in assay [9] and in assay [10] was “inactive” in each case.

With `O=C1NC(=S)NC(=O)C1=Cc1cc(-c2ccccc2)n(-c2ccc(Cl)cc2)c1-c1ccccc1`, the inhibition result in assay [2], in assay [3], in [6], in [7] and in assay [8] was “Active” throughout. Moreover, in assay [1], the inhibition result is “Dose-dependent effect”. Also, the inhibition result in assay [4], in [5], in [9] and in [10] was “inactive” throughout.

As to `CCOC(=O)c1ccc(-n2c(-c3ccccc3)cc(C=C3C(=O)NC(=S)NC3=O)c2-c2ccccc2)cc1`, the inhibition entry in assay [1] is “Dose-dependent effect”.

As for `COC(=O)C(=Cc1cc(-c2ccccc2)n(-c2ccc(Cl)cc2)c1-c1ccccc1)C(=O)OC`, the inhibition result in assay [1] is “Dose-dependent effect”.

For the molecule `O=C1NC(=S)NC(=O)C1=Cc1cc(C2CC2)n(-c2ccc(Cl)cc2)c1-c1ccccc1`, the inhibition result in assay [1] was “Dose-dependent effect”.

Take `Cc1cc(C=C2C(=O)NC(=S)NC2=O)c(C)n1-c1ccc(Cl)cc1`: in assay [1], the inhibition entry was “Dose-dependent effect”.

In the case of `O=C1NC(=O)C(=Cc2cc(-c3ccccc3)n(-c3ccc(Cl)cc3)c2-c2ccccc2)C(=O)N1`, the inhibition entry in assay [1] was “Dose-dependent effect”.

As for `CC(C)(C)c1cc(C=C2C(=O)NC(=S)NC2=O)c(-c2ccccc2)n1-c1ccc(Cl)cc1`, the inhibition entry in assay [1] was “Dose-dependent effect”.

In the case of `N#Cc1ccc(-n2c(-c3ccccc3)cc(C=C3C(=O)NC(=O)NC3=O)c2-c2ccccc2)cc1`, the inhibition result in assay [1] is “Dose-dependent effect”.

On to `Cc1cc(/C=C2\C(=O)NC(=S)N(c3ccccc3)C2=O)c(C)n1-c1ccc(Cl)cc1`, for which the inhibition entry in [1] is “Dose-dependent effect”.

For `Cc1ccc(-n2c(C)cc(C=C3C(=O)NC(=S)NC3=O)c2C)cc1`, the inhibition entry in assay [1] was “Dose-dependent effect”.

`O=C1NC(=S)NC(=O)C1=Cc1cc(-c2ccccc2)n(-c2ccc(Br)cc2)c1C1CC1`: the inhibition entry in [1] is “Dose-dependent effect”.

In the case of `O=C1NC(=S)NC(=O)C1=Cc1cc(C2CC2)n(-c2ccc(Br)cc2)c1-c1ccccc1`, the inhibition entry in assay [1] was “Dose-dependent effect”.

As for `O=C1NC(=S)NC(=O)C1=Cc1cc(-c2ccccc2)n(-c2ccc([N+](=O)[O-])cc2)c1-c1ccccc1`, the inhibition result in [1] was “Dose-dependent effect”.

Take `CC(C)(C)c1ccc(-n2c(-c3ccccc3)cc(C=C3C(=O)NC(=O)NC3=O)c2-c2ccccc2)cc1`: the inhibition result in assay [1] was “Dose-dependent effect”.

For `CCN1C(=O)C(=Cc2cc(-c3ccccc3)n(-c3ccc(Cl)cc3)c2-c2ccccc2)C(=O)N(CC)C1=S`, in [1], the inhibition result is “Dose-dependent effect”.

For the molecule `O=C1NC(=S)N(c2cccc(Cl)c2)C(=O)/C1=C/c1cc(-c2ccccc2)n(-c2ccc(Cl)cc2)c1-c1ccccc1`, the inhibition entry in [1] was “Dose-dependent effect”.

As for `O=C1NC(=O)C(=Cc2cc(-c3ccccc3)n(-c3ccc([N+](=O)[O-])cc3)c2-c2ccccc2)C(=O)N1`, in [1], the inhibition result is “Dose-dependent effect”.

For the molecule `O=C1NC(=S)N(c2ccccc2)C(=O)/C1=C/c1cc(-c2ccccc2)n(-c2ccc(Cl)cc2)c1-c1ccccc1`, the inhibition entry in assay [2], in assay [3], in assay [6], in [7] and in assay [8] was “Active” each time. Further, the inhibition result in assay [1] was “Dose-dependent effect”. Further, the inhibition entry in [4], in assay [5], in [9] and in assay [10] was “inactive” throughout.

Turning to `CC1(C)OC(=O)C(Cc2cc(-c3ccccc3)n(-c3ccc(Br)cc3)c2-c2ccccc2)C(=O)O1`, in [1], the inhibition entry was “Dose-dependent effect”.

Turning to `N#Cc1ccc(-n2c(-c3ccccc3)cc(C=C3C(=O)NC(=S)NC3=O)c2-c2ccccc2)cc1`, the inhibition result in [1] is “Dose-dependent effect”.

As for `CN1C(=O)C(=Cc2cc(-c3ccccc3)n(-c3ccc(Cl)cc3)c2-c2ccccc2)C(=O)N(C)C1=S`, in assay [1], the IC50 entry is “ND(Insoluble)”.

On to `NC(=O)C(=Cc1cc(-c2ccccc2)n(-c2ccc(Cl)cc2)c1-c1ccccc1)C(N)=O`, for which the inhibition result in assay [1] is “Dose-dependent effect”.

In the case of `Cc1ccc(-n2c(C)cc(/C=C3\C(=O)NC(=S)N(c4ccccc4)C3=O)c2C)cc1`, in [1], the inhibition entry is “Dose-dependent effect”.

`O=C1NC(=O)C(=Cc2cc(-c3ccccc3)n(-c3ccc(Br)cc3)c2-c2ccccc2)C(=O)N1`: the inhibition result in [1] is “Dose-dependent effect”.

`CCN1C(=O)C(=Cc2cc(-c3ccccc3)n(-c3ccc(Br)cc3)c2-c2ccccc2)C(=O)N(CC)C1=O`: in assay [1], the inhibition result is “Dose-dependent effect”.

Take `CC(C)(C)c1cc(C=C2C(=O)NC(=S)NC2=O)c(-c2ccccc2)n1-c1ccc(Br)cc1`: in [1], the inhibition entry was “Dose-dependent effect”.

Consider `O=C(NCCO)C(=Cc1cc(-c2ccccc2)n(-c2ccc(Cl)cc2)c1-c1ccccc1)C(=O)NCCO`, for which the inhibition entry in assay [1] is “Dose-dependent effect”.

Regarding `O=C(O)/C=C/c1cc(-c2ccccc2)n(-c2ccc(Cl)cc2)c1-c1ccccc1`, in assay [1], the inhibition result was “Dose-dependent effect”.

With `OCC(=Cc1cc(-c2ccccc2)n(-c2ccc(Cl)cc2)c1-c1ccccc1)CO`, in assay [1], the inhibition result was “Dose-dependent effect”.

For `CC1(C)OC(=O)C(=Cc2cc(-c3ccccc3)n(-c3ccc(Br)cc3)c2-c2ccccc2)C(=O)O1`, the inhibition entry in [1] is “Dose-dependent effect”.

For `CCN1C(=O)C(=Cc2cc(-c3ccccc3)n(-c3ccc(Br)cc3)c2-c2ccccc2)C(=O)N(CC)C1=S`, in [1], the inhibition entry is “Dose-dependent effect”.

The record behind these values is ChEMBL document CHEMBL3217694, “Diaryl- and triaryl-pyrrole derivatives: inhibitors of the MDM2-p53 and MDMX-p53 protein-protein interactions†Electronic supplementary information (ESI) available: Experimental details for compound synthesis, analytical data for all compounds and intermediates. Details for the biological …” (Medchemcomm, 2013).
